What was measured:
J774.A1 = experiment: Cytotoxicity against mouse J774.A1 cells assessed as reduction in cell viability at 10 uM measured after 5 hrs by Cell TiterGlo Luminescent assay relative to control; type: cell-based; settings: j774.a1, 5 h
[1] = Inhibition of Bordetella pertussis ACT by cell free assay
Procedure, shortened: (§1)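 Run cell-free on the bacterial enzyme, with the phosphono diphosphate forms (nucleoside triphosphate analogues) added directly rather than the bisamide prodrugs; an IC50 was obtained.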

[2] = Inhibition of Bordetella pertussis ACT exposed to mouse J774.A1 cells assessed as inhibition of ACT-induced cAMP accumulation cells pretreated for 5 hrs measured after 30 mins followed by enzyme addition by immunoassay; type: cell-based
[3] = target: T1, Calmodulin-sensitive adenylate cyclase (Bacillus anthracis, UniProt P40136); experiment: Inhibition of Bacillus anthracis edema factor by cell free assay; procedure, shortened: as §1
T1 sequence (P40136 whole entry): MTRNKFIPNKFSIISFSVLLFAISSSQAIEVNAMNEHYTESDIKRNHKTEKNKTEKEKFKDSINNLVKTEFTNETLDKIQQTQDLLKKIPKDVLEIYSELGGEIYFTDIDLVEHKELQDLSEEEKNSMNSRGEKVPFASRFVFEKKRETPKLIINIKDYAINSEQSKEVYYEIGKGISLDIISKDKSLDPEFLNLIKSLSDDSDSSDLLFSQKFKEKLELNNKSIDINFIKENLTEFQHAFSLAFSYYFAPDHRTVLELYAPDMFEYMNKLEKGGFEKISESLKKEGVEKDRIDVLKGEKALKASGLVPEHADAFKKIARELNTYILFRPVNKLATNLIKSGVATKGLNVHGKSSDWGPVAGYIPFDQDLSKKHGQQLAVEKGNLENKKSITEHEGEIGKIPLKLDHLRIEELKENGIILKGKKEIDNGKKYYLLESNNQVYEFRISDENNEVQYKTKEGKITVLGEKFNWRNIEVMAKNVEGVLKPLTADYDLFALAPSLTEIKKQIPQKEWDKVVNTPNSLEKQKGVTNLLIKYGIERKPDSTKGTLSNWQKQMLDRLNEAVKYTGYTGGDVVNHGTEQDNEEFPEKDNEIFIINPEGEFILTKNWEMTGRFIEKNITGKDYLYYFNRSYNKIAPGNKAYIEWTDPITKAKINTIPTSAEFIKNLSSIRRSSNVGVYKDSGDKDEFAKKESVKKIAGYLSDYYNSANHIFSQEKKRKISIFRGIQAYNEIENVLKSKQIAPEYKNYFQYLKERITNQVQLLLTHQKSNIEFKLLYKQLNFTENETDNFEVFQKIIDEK

SMILES	Activity (J774.A1) [%]	IC50 [1] [nM]	IC50 [2] [nM]	IC50 [3] [µM]
CCCCOc1cccc(-c2sc(N)nc2CCOCP(=O)(N[C@@H](Cc2ccccc2)C(=O)OC(C)C)N[C@@H](Cc2ccccc2)C(=O)OC(C)C)c1	35			
CNC(=O)c1ccc(-c2sc(N)nc2CCOCP(=O)(O)OP(=O)(O)OP(=O)(O)O)cc1		37.4		
CC(C)OC(=O)[C@H](Cc1ccccc1)NP(=O)(COCCc1nc(N)sc1-c1ccccc1OCc1ccccc1)N[C@@H](Cc1ccccc1)C(=O)OC(C)C	115		> 10000	
CC(C)OC(=O)[C@H](Cc1ccccc1)NP(=O)(COCCc1nc(N)sc1-c1cccc(F)c1)N[C@@H](Cc1ccccc1)C(=O)OC(C)C	99			
CC(C)Cc1sc(N)nc1-c1ccc(P(=O)(O)OP(=O)(O)OP(=O)(O)O)o1		16000		5.06
Nc1nc(CCOCP(=O)(O)OP(=O)(O)OP(=O)(O)O)c(-c2ccccc2OCc2ccccc2)s1		184		7.81
CC(C)OC(=O)[C@H](Cc1ccccc1)NP(=O)(COCCc1csc(N)n1)N[C@@H](Cc1ccccc1)C(=O)OC(C)C	72		> 10000	
Nc1nc(CCOCP(=O)(O)OP(=O)(O)OP(=O)(O)O)c(-c2cccc(OCc3ccccc3)c2)s1		192		
CC(C)OC(=O)[C@H](Cc1ccccc1)NP(=O)(COCCc1nc(N)sc1-c1cccnc1)N[C@@H](Cc1ccccc1)C(=O)OC(C)C	99		2620	
CC(C)Oc1ccc(-c2sc(N)nc2CCOCP(=O)(O)OP(=O)(O)OP(=O)(O)O)cc1		185		
CC(C)Cc1sc(N)nc1-c1ccc(P(=O)(O)N[C@@H](Cc2ccccc2)C(=O)OC(C)C)o1	86		14200	
CNC(=O)c1cccc(-c2sc(N)nc2CCOCP(=O)(N[C@@H](Cc2ccccc2)C(=O)OC(C)C)N[C@@H](Cc2ccccc2)C(=O)OC(C)C)c1	106		8450	
Nc1nc(CCOCP(=O)(O)OP(=O)(O)OP(=O)(O)O)c(-c2cccc(F)c2)s1		313		
CNC(=O)c1ccc(-c2sc(N)nc2CCOCP(=O)(N[C@@H](Cc2ccccc2)C(=O)OC(C)C)N[C@@H](Cc2ccccc2)C(=O)OC(C)C)cc1	99			
CC(C)OC(=O)[C@H](Cc1ccccc1)NP(=O)(COCc1csc(N)n1)N[C@@H](Cc1ccccc1)C(=O)OC(C)C	83		> 10000	
COc1ccc(-c2sc(N)nc2CCOCP(=O)(N[C@@H](Cc2ccccc2)C(=O)OC(C)C)N[C@@H](Cc2ccccc2)C(=O)OC(C)C)c(C)c1	57		1160	
CNS(=O)(=O)c1cccc(-c2sc(N)nc2CCOCP(=O)(N[C@@H](Cc2ccccc2)C(=O)OC(C)C)N[C@@H](Cc2ccccc2)C(=O)OC(C)C)c1	99			
CC(C)Cc1sc(N)nc1-c1ccc(P(=O)(NC(Cc2ccccc2)C(=O)OC(C)C)N[C@@H](Cc2ccccc2)C(=O)OC(C)C)o1 (stereo not given in full)	88		2120	
CC(C)OC(=O)[C@H](Cc1ccccc1)NP(=O)(COCCc1nc(N)sc1-c1cccc(OCc2ccccc2)c1)N[C@@H](Cc1ccccc1)C(=O)OC(C)C	72			
CC(C)OC(=O)[C@H](Cc1ccccc1)NP(=O)(COCCc1nc(N)sc1-c1ccc(OC(C)C)cc1)N[C@@H](Cc1ccccc1)C(=O)OC(C)C	81			
CNS(=O)(=O)c1ccc(-c2sc(N)nc2CCOCP(=O)(N[C@@H](Cc2ccccc2)C(=O)OC(C)C)N[C@@H](Cc2ccccc2)C(=O)OC(C)C)cc1	94		> 10000	
CC(C)OC(=O)[C@H](Cc1ccccc1)NP(=O)(COCCn1cnc2c(N)ncnc21)N[C@@H](Cc1ccccc1)C(=O)OC(C)C	93		150	
CC(C)OC(=O)[C@H](Cc1ccccc1)NP(=O)(COCCc1nc(N)sc1-c1ccccc1)N[C@@H](Cc1ccccc1)C(=O)OC(C)C	112			
CC(C)OC(=O)[C@H](Cc1ccccc1)NP(=O)(COCc1nc(N)sc1-c1ccccc1)N[C@@H](Cc1ccccc1)C(=O)OC(C)C	54		4680	
CC(C)OC(=O)[C@H](Cc1ccccc1)NP(=O)(COCCc1nc(N)sc1-c1cccc(OC(C)C)c1)N[C@@H](Cc1ccccc1)C(=O)OC(C)C	44		1720	
CC(C)OC(=O)[C@H](Cc1ccccc1)NP(=O)(COCCc1nc(N)sc1Sc1ccccc1)N[C@@H](Cc1ccccc1)C(=O)OC(C)C	36		930	
COc1cc(OC)cc(-c2sc(N)nc2CCOCP(=O)(N[C@@H](Cc2ccccc2)C(=O)OC(C)C)N[C@@H](Cc2ccccc2)C(=O)OC(C)C)c1	86		1430	
Nc1ncnc2c1ncn2CCOCP(=O)(O)OP(=O)(O)OP(=O)(O)O [ADEFOVIR DIPHOSPHATE]		17.8		0.036

Source: ChEMBL document CHEMBL4823269, “Acyclic nucleoside phosphonates with 2-aminothiazole base as inhibitors of bacterial and mammalian adenylate cyclases” (Eur J Med Chem, 2021)
